Laboratory results published in ChEMBL document CHEMBL2010709, “Pinophilins A and B, inhibitors of mammalian A-, B-, and Y-family DNA polymerases and human cancer cell proliferation” (J Nat Prod, 2012).
pIC50: −log10 of the molar value. Active and inactive are the calls of the source. The rule behind the calls is not given here.

Assays:
[1] = Inhibition of cauliflower DNA polymerase alpha assessed as inhibition of incorporation of dTTP into poly(dA)/oligo(dT)18 after 60 mins; parameters: species or system Brassica oleracea var. botrytis
Outline: (§1)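 Compound in DMSO was sonicated for 30 s, then held with enzyme (0.05 units final) at 0 °C for 10 min in 50 mM Tris-HCl pH 7.5, 1 mM DTT, 50% glycerol, 0.1 mM EDTA. The mixture was added to the standard reaction mix with poly(dA)/oligo(dT)18 (A/T = 2/1) and dTTP, 37 °C, 60 min. Activity was relative to no-inhibitor control; mean ± SE, three independent experiments.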

[2] = target: DNA polymerase eta (Homo sapiens) (UniProt Q9Y253); assay: Inhibition of C-terminal-His6-tagged human pol eta expressed in Escherichia coli assessed as inhibition of incorporation of dTTP into poly(dA)/oligo(dT)18 after 60 mins
[3] = target: DNA nucleotidylexotransferase (Bos taurus, UniProt P06526); assay: Inhibition of calf TdT assessed as inhibition of incorporation of dTTP into oligo(dT)18(3'OH) after 60 mins
Outline: (§2)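 Enzyme (0.05 units) was preincubated with compound in DMSO at 0 °C for 10 min in Tris-HCl pH 7.5/DTT/glycerol/EDTA buffer, then reacted at 37 °C for 60 min. Substrates were poly(rA)/oligo(dT)18 (A/T = 2/1) plus dTTP for HIV-1 RT, and oligo(dT)18 (3′-OH) primer plus dTTP for calf thymus TdT. Activity was relative to uninhibited control; mean ± SE of three experiments.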

Deoxyribonuclease-1 = Deoxyribonuclease-1 (Bos taurus, UniProt P00639); assay: Inhibition of bovine deoxyribonuclease 1 using [3H]-labelled DNA after 30 mins by agarose gel electrophoresis
[4] = Inhibition of human His6-tagged DNA polymerase gamma expressed using baculovirus assessed as inhibition of incorporation of dTTP into poly(dA)/oligo(dT)18 after 60 mins; outline: as §1
[5] = Inhibition of rice cv. Nipponbare recombinant C-terminal-His6-tagged DNA polymerase lambda expressed in Escherichia coli assessed as inhibition of incorporation of dTTP into poly(dA)/oligo(dT)18 after 60 mins; parameters: species or system Oryza sativa; outline: as §1
[6] = Inhibition of Escherichia coli polymerase DNA polymerase 1 klenow fragment assessed as inhibition of incorporation of dTTP into poly(dA)/oligo(dT)18 after 60 mins; outline: as §1
A549 = assay: Growth inhibition of human A549 cells after 24 hrs by WST-1 assay; type: functional; conditions: A549, 24 h
Outline: (§3)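 Cancer cells were grown in McCoy's 5A with 10% FBS and penicillin/streptomycin, 37 °C, 5% CO2. Cells were seeded at 1 × 10^4 per well, cultured 12 h, then given compound (10 mM DMSO stock diluted in medium, 0.5% DMSO) for 24 h. WST-1 was added for 4 h and absorbance read at 450/630 nm. GI50 given as mean ± SE, five independent experiments.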

[7] = target: Human immunodeficiency virus type 1 reverse transcriptase (Human immunodeficiency virus 1, UniProt Q72547); assay: Inhibition of HIV-1 reverse transcriptase assessed as inhibition of incorporation of dTTP into poly(rA)/oligo(dT)18 after 60 mins; outline: as §2
[8] = target: Inosine-5'-monophosphate dehydrogenase 2 (Mus musculus, UniProt P24547); assay: Inhibition of mouse IMP dehydrogenase 2
[9] = Inhibition of human DNA polymerase epsilon assessed as inhibition of incorporation of dTTP into poly(dA)/oligo(dT)18 after 60 mins; outline: as §1
DNA polymerase iota = target: T1, DNA polymerase iota (Mus musculus, UniProt Q6R3M4); assay: Inhibition of mouse recombinant C-terminal-His6-tagged DNA polymerase iota assessed as inhibition of incorporation of dTTP into poly(dA)/oligo(dT)18 after 60 mins; outline: as §1
T1 sequence (Q6R3M4 whole entry): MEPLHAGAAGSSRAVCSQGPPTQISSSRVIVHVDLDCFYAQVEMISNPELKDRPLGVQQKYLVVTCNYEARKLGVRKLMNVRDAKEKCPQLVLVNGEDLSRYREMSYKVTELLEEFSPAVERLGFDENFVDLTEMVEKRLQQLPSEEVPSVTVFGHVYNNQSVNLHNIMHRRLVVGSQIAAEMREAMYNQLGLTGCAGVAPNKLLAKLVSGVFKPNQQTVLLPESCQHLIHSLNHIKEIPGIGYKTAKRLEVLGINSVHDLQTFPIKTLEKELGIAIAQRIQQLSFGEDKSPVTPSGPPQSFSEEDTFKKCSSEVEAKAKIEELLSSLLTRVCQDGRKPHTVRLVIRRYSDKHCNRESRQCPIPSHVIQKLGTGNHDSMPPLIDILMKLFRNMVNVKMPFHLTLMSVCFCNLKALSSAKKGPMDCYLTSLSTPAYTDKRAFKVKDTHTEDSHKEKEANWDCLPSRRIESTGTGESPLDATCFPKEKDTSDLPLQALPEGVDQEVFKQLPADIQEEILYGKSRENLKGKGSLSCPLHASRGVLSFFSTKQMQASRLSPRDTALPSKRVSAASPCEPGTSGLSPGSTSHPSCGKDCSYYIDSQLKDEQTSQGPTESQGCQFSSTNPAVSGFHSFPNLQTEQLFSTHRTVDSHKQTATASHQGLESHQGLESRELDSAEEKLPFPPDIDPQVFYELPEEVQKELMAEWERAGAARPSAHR

[10] = Inhibition of Thermus aquaticus DNA polymerase assessed as inhibition of incorporation of dTTP into poly(dA)/oligo(dT)18 after 60 mins at 74 degC
Outline: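 Taq pol (0.05 units) was preincubated with compound (DMSO, sonicated) at 0 °C for 10 min, then reacted with poly(dA)/oligo(dT)18 (A/T = 2/1) and dTTP at 74 °C for 60 min. Activity was expressed relative to no-inhibitor control; mean ± SE, three independent experiments.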

BALL-1 [11] = assay: Growth inhibition of human BALL-1 cells after 24 hrs by WST-1 assay; type: functional; conditions: BALL-1, 24 h; outline: as §3
Tequatrovirus T4 = assay: Inhibition of T4 bacteriophage DNA polymerase assessed as inhibition of incorporation of dTTP into activated DNA primer after 60 mins
HCT-116 [12] = assay: Cell cycle arrest in human HCT116 cells assessed as accumulation at S-phase at GI50 by tritiated thymidine incorporation assay; type: functional, cell-based
Thermus aquaticus = assay: Inhibition of Thermus aquaticus DNA polymerase assessed as inhibition of incorporation of dTTP into activated DNA primer after 60 mins
HCT-116 [13] = assay: Growth inhibition of against human HCT116 cells after 24 hrs by WST-1 assay; type: functional; conditions: HCT-116, 24 h; outline: as §3
[14] = Growth inhibition of HDF cells after 72 hrs by WST-1 assay; type: cell-based; conditions: human
Outline: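 Normal cells (HDF, HUVEC) were grown in Eagle's MEM with 4.5 g/L glucose, 10% FCS, 5 mM L-glutamine and penicillin/streptomycin, 37 °C, 5% CO2. Cells were seeded at 1 × 10^4 per well, cultured 12 h, then exposed to compound (0.5% DMSO final) for 72 h. Viability was read by WST-1 at 450/630 nm. GI50 given as mean ± SE of five experiments.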

BALL-1 [15] = assay: Cell cycle arrest in human BALL-1 cells assessed as accumulation at S-phase at GI50 by tritiated thymidine incorporation assay; type: functional, cell-based

Sequence of DNA nucleotidylexotransferase (P06526 whole entry): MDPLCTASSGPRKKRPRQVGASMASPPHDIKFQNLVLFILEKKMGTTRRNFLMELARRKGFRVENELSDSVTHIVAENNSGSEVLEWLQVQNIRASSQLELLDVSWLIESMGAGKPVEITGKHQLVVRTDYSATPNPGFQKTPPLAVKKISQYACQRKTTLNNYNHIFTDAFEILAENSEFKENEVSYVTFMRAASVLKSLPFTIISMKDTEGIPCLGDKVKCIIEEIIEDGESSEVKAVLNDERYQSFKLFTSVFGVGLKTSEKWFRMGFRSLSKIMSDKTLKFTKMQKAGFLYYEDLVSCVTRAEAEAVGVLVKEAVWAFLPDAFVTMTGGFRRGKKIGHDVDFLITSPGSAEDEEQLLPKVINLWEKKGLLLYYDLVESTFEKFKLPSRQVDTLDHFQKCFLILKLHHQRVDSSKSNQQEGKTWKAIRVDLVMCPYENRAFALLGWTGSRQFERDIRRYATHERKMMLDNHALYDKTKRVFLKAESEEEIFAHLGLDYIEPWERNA
Sequence of DNA polymerase eta (Homo sapiens) (Q9Y253 whole entry, looked up): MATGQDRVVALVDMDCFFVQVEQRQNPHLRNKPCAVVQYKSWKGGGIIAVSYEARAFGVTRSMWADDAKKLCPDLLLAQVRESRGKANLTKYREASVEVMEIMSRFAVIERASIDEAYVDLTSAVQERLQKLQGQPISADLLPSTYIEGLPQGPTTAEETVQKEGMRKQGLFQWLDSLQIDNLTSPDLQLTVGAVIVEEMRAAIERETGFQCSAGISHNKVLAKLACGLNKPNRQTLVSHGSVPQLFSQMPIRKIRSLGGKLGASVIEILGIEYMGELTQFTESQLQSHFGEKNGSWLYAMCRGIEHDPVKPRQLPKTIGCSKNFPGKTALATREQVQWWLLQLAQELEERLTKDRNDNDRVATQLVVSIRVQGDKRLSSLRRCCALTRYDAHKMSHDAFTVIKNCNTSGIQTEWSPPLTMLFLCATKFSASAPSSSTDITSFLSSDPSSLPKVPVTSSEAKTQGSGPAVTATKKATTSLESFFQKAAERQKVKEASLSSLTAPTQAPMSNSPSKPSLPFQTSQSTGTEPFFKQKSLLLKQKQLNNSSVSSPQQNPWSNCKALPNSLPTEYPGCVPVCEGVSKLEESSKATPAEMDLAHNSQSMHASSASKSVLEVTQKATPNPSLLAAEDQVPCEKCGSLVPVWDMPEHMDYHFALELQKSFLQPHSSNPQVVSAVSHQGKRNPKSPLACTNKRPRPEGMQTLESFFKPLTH
Sequence of Inosine-5'-monophosphate dehydrogenase 2 (P24547 whole entry): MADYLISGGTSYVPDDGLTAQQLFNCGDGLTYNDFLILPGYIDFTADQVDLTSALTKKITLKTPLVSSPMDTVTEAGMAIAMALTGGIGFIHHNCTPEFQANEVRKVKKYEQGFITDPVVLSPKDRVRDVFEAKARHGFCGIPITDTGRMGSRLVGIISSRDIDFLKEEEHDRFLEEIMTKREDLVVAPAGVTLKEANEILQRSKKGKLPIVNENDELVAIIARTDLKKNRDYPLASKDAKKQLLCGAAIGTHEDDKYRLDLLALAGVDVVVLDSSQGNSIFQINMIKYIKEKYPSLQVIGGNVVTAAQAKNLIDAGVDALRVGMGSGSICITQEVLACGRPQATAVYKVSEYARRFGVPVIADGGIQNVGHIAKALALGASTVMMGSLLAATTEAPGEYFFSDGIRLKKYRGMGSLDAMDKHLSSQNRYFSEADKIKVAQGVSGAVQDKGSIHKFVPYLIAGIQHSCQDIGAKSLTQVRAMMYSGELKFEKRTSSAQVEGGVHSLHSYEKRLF
Sequence of Deoxyribonuclease-1 (P00639 whole entry): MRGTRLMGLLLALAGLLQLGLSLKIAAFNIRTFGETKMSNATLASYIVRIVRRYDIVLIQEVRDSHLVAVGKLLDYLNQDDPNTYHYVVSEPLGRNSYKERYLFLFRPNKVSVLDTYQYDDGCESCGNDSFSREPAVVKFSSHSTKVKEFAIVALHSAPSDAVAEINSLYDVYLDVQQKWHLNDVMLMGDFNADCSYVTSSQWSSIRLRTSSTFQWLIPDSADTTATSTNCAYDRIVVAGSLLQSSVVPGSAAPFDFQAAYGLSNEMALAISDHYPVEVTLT

Structure (SMILES)	pIC50 [1]	pIC50 [2]	pIC50 [3]	pIC50 (Deoxyribonuclease-1)	pIC50 [4]	pIC50 [5]	pIC50 [6]	GI50 (A549)	pIC50 [7]	pIC50 [8]	pIC50 [9]	pIC50 (DNA polymerase iota)	pIC50 [10]	GI50 (BALL-1 [11])	inhibition (Tequatrovirus T4)	Activity (HCT-116 [12])	inhibition (Thermus aquaticus)	GI50 (HCT-116 [13])	GI50 at 72 h [14]	Activity (BALL-1 [15])
C/C=C/C1=CC2=CC(=O)[C@@](C)(O)[C@@H](OC(=O)c3c(C)cc(O)cc3O)[C@@H]2CO1	< 3.70	4.20	< 3.70	< 3.70	4.17	< 3.70	< 3.70	65.7 µM	< 3.70	< 3.70	4.18	4.20	< 3.70	62 µM	inactive	Active	inactive	64.6 µM	> 200 µM	Active
C/C=C/C1=CC2=CC(=O)[C@@](C)(OC(=O)c3c(C)cc(O)cc3O)[C@@H](O)[C@@H]2CO1 [PINOPHILIN A]	< 3.70	4.29	< 3.70	< 3.70	4.25	< 3.70	< 3.70	52.5 µM	< 3.70	< 3.70	4.28	4.30	< 3.70	50.2 µM	inactive	Active	inactive	51.3 µM	> 200 µM	Active
Cc1cc(O)cc(O)c1C(=O)O[C@H]1[C@@H]2COC(/C=C/CO)=CC2=CC(=O)[C@@]1(C)O [PINOPHILIN B]	< 3.70	4.04	< 3.70	< 3.70	4.03	< 3.70	< 3.70	93.1 µM	< 3.70	< 3.70	4.03	4.04	< 3.70	90.4 µM	inactive	Active	inactive	92.5 µM	> 200 µM	Active
